Experimental data taken from BindingDB's records for doi:10.1021/jm00080a008 (Merck Sharp and Dohme Research Laboratories, 1992).

Key:
Myeloperoxidase [1] = biological target: T1, Myeloperoxidase (Homo sapiens, UniProt P05164); experiment: (§1) Compound was tested for the induction of nonspecific myeloperoxidase (MPO) release
T1 sequence (P05164 whole entry): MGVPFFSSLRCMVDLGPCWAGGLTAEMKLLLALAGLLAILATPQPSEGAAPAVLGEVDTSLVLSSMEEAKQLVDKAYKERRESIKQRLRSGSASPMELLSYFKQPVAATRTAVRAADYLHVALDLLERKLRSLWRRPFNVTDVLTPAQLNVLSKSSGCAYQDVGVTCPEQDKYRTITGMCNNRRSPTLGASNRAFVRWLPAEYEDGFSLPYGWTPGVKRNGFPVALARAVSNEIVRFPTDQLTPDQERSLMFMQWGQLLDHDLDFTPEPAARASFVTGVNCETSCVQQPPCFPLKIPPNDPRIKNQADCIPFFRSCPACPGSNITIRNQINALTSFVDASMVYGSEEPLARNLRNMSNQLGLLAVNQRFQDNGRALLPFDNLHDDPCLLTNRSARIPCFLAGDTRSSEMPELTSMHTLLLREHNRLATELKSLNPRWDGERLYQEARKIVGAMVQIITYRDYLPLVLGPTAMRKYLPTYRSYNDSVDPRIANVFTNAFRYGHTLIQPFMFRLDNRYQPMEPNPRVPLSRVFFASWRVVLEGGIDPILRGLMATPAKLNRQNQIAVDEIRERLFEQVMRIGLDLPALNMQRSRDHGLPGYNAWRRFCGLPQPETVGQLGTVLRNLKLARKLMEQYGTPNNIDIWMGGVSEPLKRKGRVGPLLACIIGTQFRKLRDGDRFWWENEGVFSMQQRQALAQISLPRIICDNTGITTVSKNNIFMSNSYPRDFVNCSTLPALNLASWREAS
Outline: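 Freshly isolated human PMN (Ficoll-Hypaque, erythrocytes lysed with NH4Cl/EDTA/KHCO3), 4×10^5/mL in HBSS. Preincubated with compound or 1% aqueous DMSO 20 min at 37 °C, then cytochalasin B (5 μg/mL final) 5 min. Stimulated 5 min at 37 °C with C5a or fMLF, or no stimulus for nonspecific release. MPO read with dimethoxybenzidine/H2O2 at pH 6.0, azide-quenched at 2 min, A450. Duplicate or triplicate.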

Myeloperoxidase [2] = biological target: T1, Myeloperoxidase; experiment: ChEBML_223053; protocol: as §1

| EC50 (Myeloperoxidase [1]) | EC50 (Myeloperoxidase [2]) | SMILES |
| --- | --- | --- |
| < 3 µM |  | Cc1cc(N)c2cc(NC(=O)/C=C/c3ccccc3Cl)ccc2n1 [MLS000737665] |
|  | < 3 µM | Cc1cc(N)c2cc(NC(=O)Nc3ccc4nc(C)cc(N)c4c3)ccc2n1 [Aminoquinuride] |
